Reference: ChEMBL document CHEMBL1287654, “Anticancer activity of N-bis(trifluoromethyl)alkyl-N'-(polychlorophenyl) and N'-(1,2,4-triazolyl) ureas” (2010)

What was measured:
Type in all cases: functional
IGROV-1 = assay: Growth inhibition of human IGROV1 cells after 48 hrs by sulforhodamine B assay; conditions: IGROV-1, 48 h
Summary of the method: (§1)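 NCI 60-cell-line main test over a five-log dose range. GI50 is the molar concentration giving half-growth inhibition, reported as log molar. Subpanel values are median GI50 across that subpanel's lines. Where 50% inhibition was not reached within the tested interval, the highest tested concentration was used.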

[1] = Growth inhibition of human leukemia cell after 48 hrs by sulforhodamine B assay
Summary of the method: (§2)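 Subpanel median growth inhibitory concentration: the average sensitivity of each tumor-type subpanel of the NCI 60-cell-line panel, derived from per-cell-line GI50 values. GI50 values came from a five log dose range and are expressed as log molar concentration for 50% net growth inhibition.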

SF-539 = assay: Growth inhibition of human SF539 cells after 48 hrs by sulforhodamine B assay; conditions: SF-539, 48 h; summary of the method: as §1
TK-10 = assay: Growth inhibition of human TK10 cells after 48 hrs by sulforhodamine B assay; conditions: TK-10, 48 h
Summary of the method: (§3)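 NCI 60-cell-line main screen across nine tumor types, with five log dose range per compound. GI50 is the molar concentration giving half growth inhibition, reported as the log of the molar concentration that inhibits 50% net cell growth.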

SK-MEL-5 = assay: Growth inhibition of human SK-MEL-5 cells after 48 hrs by sulforhodamine B assay; conditions: SK-MEL-5, 48 h; summary of the method: as §1
SF-268 [2] = assay: Growth inhibition of human SF268 cells after 48 hrs by sulforhodamine B assay; conditions: SF-268, 48 h; summary of the method: as §1
MCF7 = assay: Growth inhibition of human MCF7 cells assessed as cell growth at 100 uM after 48 hrs by sulforhodamine B assay relative to control; conditions: MCF7, 48 h, read-out: Activity
Summary of the method: (§4)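 One-dose pre-test on MCF7, NCI-H460 and SF-268. Cells were inoculated and pre-incubated on a microtiter plate, then given a single 10^-4 M dose and incubated 48 h. Growth was read spectrophotometrically and expressed as percent of untreated control cells; negative values indicate cell kill.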

LOX IMVI = assay: Growth inhibition of human LOXIMVI cells after 48 hrs by sulforhodamine B assay; summary of the method: as §1
[3] = Growth inhibition of human breast cancer cell after 48 hrs by sulforhodamine B assay; conditions: Cancer cell lines; summary of the method: as §2
NCI-H460 [4] = assay: Growth inhibition of human NCI-H460 cells assessed as cell growth at 100 uM after 48 hrs by sulforhodamine B assay relative to control; conditions: NCI-H460, 48 h, read-out: Activity; summary of the method: as §4
M14 = assay: Growth inhibition of human M14 cells after 48 hrs by sulforhodamine B assay; conditions: M14, 48 h; summary of the method: as §1
A549 = assay: Growth inhibition of human A549 cells after 48 hrs by sulforhodamine B assay; conditions: A549, 48 h; summary of the method: as §1
MDA-MB-231 = assay: Growth inhibition of human MDA-MB-231 cells after 48 hrs by sulforhodamine B assay; conditions: MDA-MB-231, 48 h; summary of the method: as §1
SK-MEL-28 = assay: Growth inhibition of human SK-MEL-28 cells after 48 hrs by sulforhodamine B assay; conditions: SK-MEL-28, 48 h; summary of the method: as §1
BT-549 = assay: Growth inhibition of human BT549 cells after 48 hrs by sulforhodamine B assay; conditions: BT-549, 48 h; summary of the method: as §1
UACC-62 = assay: Growth inhibition of human UACC62 cells after 48 hrs by sulforhodamine B assay; conditions: UACC-62, 48 h; summary of the method: as §3
Malme-3M = assay: Growth inhibition of human MALME-3M cells after 48 hrs by sulforhodamine B assay; summary of the method: as §1
MOLT-4 = assay: Growth inhibition of human MOLT4 cells after 48 hrs by sulforhodamine B assay; conditions: MOLT-4, 48 h; summary of the method: as §1
SK-MEL-2 = assay: Growth inhibition of human SK-MEL-2 cells after 48 hrs by sulforhodamine B assay; conditions: SK-MEL-2, 48 h; summary of the method: as §1
UACC-257 = assay: Growth inhibition of human UACC257 cells after 48 hrs by sulforhodamine B assay; conditions: UACC-257, 48 h; summary of the method: as §3
K562 = assay: Growth inhibition of human K562 cells after 48 hrs by sulforhodamine B assay; conditions: K562, 48 h; summary of the method: as §1
SR = assay: Growth inhibition of human SR cells after 48 hrs by sulforhodamine B assay; summary of the method: as §3
SW-620 = assay: Growth inhibition of human SW620 cells after 48 hrs by sulforhodamine B assay; conditions: SW-620, 48 h; summary of the method: as §3
PC-3 = assay: Growth inhibition of human PC3 cells after 48 hrs by sulforhodamine B assay; conditions: PC-3, 48 h; summary of the method: as §1
HCT-116 = assay: Growth inhibition of human HCT116 cells after 48 hrs by sulforhodamine B assay; conditions: HCT-116, 48 h; summary of the method: as §1
[5] = Growth inhibition of human melanoma cell after 48 hrs by sulforhodamine B assay; summary of the method: as §2
RXF 393 = assay: Growth inhibition of human RXF393 cells after 48 hrs by sulforhodamine B assay; conditions: RXF 393, 48 h; summary of the method: as §1
786-0 = assay: Growth inhibition of human 786-0 cells after 48 hrs by sulforhodamine B assay; conditions: 786-0, 48 h; summary of the method: as §1
UO-31 = assay: Growth inhibition of human UO31 cells after 48 hrs by sulforhodamine B assay; conditions: UO-31, 48 h; summary of the method: as §3
SF-268 [6] = assay: Growth inhibition of human SF268 cells assessed as cell growth at 100 uM after 48 hrs by sulforhodamine B assay relative to control; conditions: SF-268, 48 h, read-out: Activity; summary of the method: as §4
NCI-H226 = assay: Growth inhibition of human NCI-H226 cells after 48 hrs by sulforhodamine B assay; conditions: NCI-H226, 48 h; summary of the method: as §1
DU-145 = assay: Growth inhibition of human DU145 cells after 48 hrs by sulforhodamine B assay; conditions: DU-145, 48 h; summary of the method: as §1
A498 = assay: Growth inhibition of human A498 cells after 48 hrs by sulforhodamine B assay; conditions: A498, 48 h; summary of the method: as §1
SNB-75 = assay: Growth inhibition of human SNB75 cells after 48 hrs by sulforhodamine B assay; conditions: SNB-75, 48 h; summary of the method: as §3
ACHN = assay: Growth inhibition of human ACHN cells after 48 hrs by sulforhodamine B assay; summary of the method: as §1
HCC 2998 = assay: Growth inhibition of human HCC2998 cells after 48 hrs by sulforhodamine B assay; conditions: HCC 2998, 48 h; summary of the method: as §1
HL-60(TB) = assay: Growth inhibition of human HL-60(TB) cells after 48 hrs by sulforhodamine B assay; conditions: HL-60, 48 h
Summary of the method: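 NCI 60-cell-line panel run over a five-log dose range. GI50 is reported as the log of the molar concentration giving 50% net cell-growth inhibition, from dose-response against untreated controls. Where that effect was not reached within the concentration interval, the highest tested concentration was used in the calculation.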

HT-29 = assay: Growth inhibition of human HT-29 cells after 48 hrs by sulforhodamine B assay; conditions: HT-29, 48 h; summary of the method: as §1
COLO 205 = assay: Growth inhibition of human COLO205 cells after 48 hrs by sulforhodamine B assay; conditions: COLO 205, 48 h; summary of the method: as §1
OVCAR-4 = assay: Growth inhibition of human OVCAR4 cells after 48 hrs by sulforhodamine B assay; conditions: OVCAR-4, 48 h; summary of the method: as §1
NCI-H460 [7] = assay: Growth inhibition of human NCI-H460 cells after 48 hrs by sulforhodamine B assay; conditions: NCI-H460, 48 h; summary of the method: as §1

CCC(NC(=O)Nc1cc(Cl)ccc1Cl)(C(F)(F)F)C(F)(F)F
GI50 (IGROV-1): 5.62 µM | GI50 [1]: 3.8 µM | GI50 (SF-539): 9.55 µM | GI50 (TK-10): 2.24 µM | GI50 (SK-MEL-5): 6.61 µM | GI50 (SF-268 [2]): 4.79 µM | growth at 100 µM (MCF7): -89% | GI50 (LOX IMVI): 4.07 µM | GI50 [3]: 5.5 µM | growth at 100 µM (NCI-H460 [4]): -100% | GI50 (M14): 5.13 µM | GI50 (A549): 3.47 µM | GI50 (MDA-MB-231): 3.31 µM | GI50 (SK-MEL-28): 12 µM | GI50 (BT-549): 10.5 µM | GI50 (UACC-62): 4.17 µM | GI50 (Malme-3M): 8.13 µM | GI50 (MOLT-4): 3.72 µM | GI50 (SK-MEL-2): 2.19 µM | GI50 (UACC-257): 4.79 µM | GI50 (K562): 3.55 µM | GI50 (SR): 3.39 µM | GI50 (SW-620): 5.25 µM | GI50 (PC-3): 2.19 µM | GI50 (HCT-116): 3.24 µM | GI50 [5]: 5.25 µM | GI50 (RXF 393): 10 µM | GI50 (786-0): 4.37 µM | GI50 (UO-31): 2.63 µM | growth at 100 µM (SF-268 [6]): -99% | GI50 (NCI-H226): 6.17 µM | GI50 (DU-145): 4.68 µM | GI50 (A498): 4.17 µM | GI50 (SNB-75): 3.63 µM | GI50 (ACHN): 3.89 µM | GI50 (HCC 2998): 1.15 µM | GI50 (HL-60(TB)): 4.17 µM | GI50 (HT-29): 3.31 µM | GI50 (COLO 205): 1.82 µM | GI50 (OVCAR-4): 5.62 µM | GI50 (NCI-H460 [7]): 2.19 µM

CC(NC(=O)Nc1cc(Cl)ccc1Cl)(C(F)(F)F)C(F)(F)F
GI50 (IGROV-1): 17.8 µM | GI50 [1]: 9.12 µM | GI50 (SF-539): 30.2 µM | GI50 (TK-10): 19.5 µM | GI50 (SK-MEL-5): 25.1 µM | GI50 (SF-268 [2]): 72.4 µM | growth at 100 µM (MCF7): 34% | GI50 (LOX IMVI): 7.76 µM | GI50 [3]: 61.7 µM | growth at 100 µM (NCI-H460 [4]): 17% | GI50 (M14): > 100 µM | GI50 (A549): 5.62 µM | GI50 (MDA-MB-231): 30.2 µM | GI50 (SK-MEL-28): > 100 µM | GI50 (BT-549): > 100 µM | GI50 (UACC-62): > 100 µM | GI50 (Malme-3M): 17.8 µM | GI50 (MOLT-4): 9.55 µM | GI50 (SK-MEL-2): 12.3 µM | GI50 (UACC-257): 75.9 µM | GI50 (K562): 5.89 µM | GI50 (SR): 7.41 µM | GI50 (SW-620): > 100 µM | GI50 (PC-3): 3.47 µM | GI50 (HCT-116): 4.9 µM | GI50 [5]: 36.3 µM | GI50 (RXF 393): 77.6 µM | GI50 (786-0): 9.77 µM | GI50 (UO-31): 2.4 µM | growth at 100 µM (SF-268 [6]): 50% | GI50 (NCI-H226): 19.5 µM | GI50 (DU-145): 9.55 µM | GI50 (A498): > 100 µM | GI50 (SNB-75): 4.07 µM | GI50 (ACHN): 5.13 µM | GI50 (HCC 2998): 3.8 µM | GI50 (HL-60(TB)): 17.4 µM | GI50 (HT-29): 3.72 µM | GI50 (COLO 205): 4.17 µM | GI50 (OVCAR-4): 10.7 µM | GI50 (NCI-H460 [7]): 5.75 µM
